# Laboratory results reported in ChEMBL document CHEMBL3421533, “The Discovery of Orally Bioavailable Tyrosine Threonine Kinase (TTK) Inhibitors: 3-(4-(heterocyclyl)phenyl)-1H-indazole-5-carboxamides as Anticancer Agents” (J Med Chem, 2015).
# Assays:
# [1] = Plasma protein binding in mouse; type: ADME; conditions: read-out: PPB (converted)
# [2] = Cytotoxicity against human SKBR3 cells after 5 days by sulforhodamine B assay; type: functional; conditions: SK-BR-3, 120 h
# Method in brief: (§1)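 Cancer lines were seeded at 800–6000 cells per well according to growth rate, 24 h before compound overlay. After culture, cells were fixed in situ and stained with sulforhodamine B. GI50 values were derived by curve fitting.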
# [3] = target: T1, Dual specificity protein kinase TTK (Homo sapiens, UniProt P33981); experiment: Competitive inhibition of amino terminal GST-fused full length human TTK using His6-SUMO-TTK-N as substrate by Lineweaver-Burk plot analysis in presence of ATP; conditions: read-out: Ki(app)
# T1 sequence (P33981 whole entry): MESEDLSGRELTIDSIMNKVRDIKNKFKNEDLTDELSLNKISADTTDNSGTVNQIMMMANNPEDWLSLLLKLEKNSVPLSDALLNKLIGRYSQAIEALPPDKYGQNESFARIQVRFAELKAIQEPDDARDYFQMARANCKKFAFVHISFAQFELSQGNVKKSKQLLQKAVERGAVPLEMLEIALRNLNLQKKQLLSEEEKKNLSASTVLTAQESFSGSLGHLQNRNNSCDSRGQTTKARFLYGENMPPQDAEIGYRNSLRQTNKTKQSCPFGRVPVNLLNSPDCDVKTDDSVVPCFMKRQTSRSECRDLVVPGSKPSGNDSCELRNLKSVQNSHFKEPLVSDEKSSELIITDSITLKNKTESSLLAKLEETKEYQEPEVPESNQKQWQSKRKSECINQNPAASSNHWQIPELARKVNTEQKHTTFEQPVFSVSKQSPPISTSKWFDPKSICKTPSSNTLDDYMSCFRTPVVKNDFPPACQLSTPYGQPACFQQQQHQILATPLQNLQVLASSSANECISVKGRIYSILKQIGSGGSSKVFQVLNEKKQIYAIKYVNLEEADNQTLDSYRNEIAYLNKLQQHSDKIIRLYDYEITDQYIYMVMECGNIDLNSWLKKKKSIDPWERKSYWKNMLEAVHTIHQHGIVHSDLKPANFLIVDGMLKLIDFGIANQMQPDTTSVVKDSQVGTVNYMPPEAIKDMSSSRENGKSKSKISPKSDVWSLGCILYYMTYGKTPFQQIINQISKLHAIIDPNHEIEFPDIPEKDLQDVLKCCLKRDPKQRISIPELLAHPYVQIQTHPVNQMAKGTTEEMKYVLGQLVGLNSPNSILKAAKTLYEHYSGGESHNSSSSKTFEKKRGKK
# DU-145 = experiment: Cytotoxicity against human DU145 cells after 5 days by sulforhodamine B assay; type: functional; conditions: DU-145, 120 h; method in brief: as §1
# T47D = experiment: Cytotoxicity against human T47D cells after 5 days by sulforhodamine B assay; type: functional; conditions: 120 h; method in brief: as §1
# [4] = AUCinfinity in athymic CD1 nude mouse at 10 mg/kg, po by LC-MS/MS analysis; type: ADME, organism-based, Plasma; parameters: time infinity, dose 10 mg/kg, route oral; conditions: athymic CD1 nude, plasma
# MDA-MB-468 [5] = experiment: Antitumor activity against human MDA-MB-468 cells xenografted in CB-17 SCID mouse assessed as tumor growth inhibition at 30 mg/kg, po qd administered for 21 days measured 3 times per week during compound dosing relative to vehicle-treated control; type: functional; conditions: MDA-MB-468, 504 h, read-out: TGI
# Method in brief: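 Groups (n = 5) were randomized at a mean tumor volume of 80–120 mm³. Oral daily dosing for 21 days in 10% NMP/40% PEG400/50% DI water, top dose 30 mg/kg. Tumors were measured three times weekly, volume x²y/2, and TGI was computed against vehicle.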
# MDA-MB-231 = experiment: Cytotoxicity against human MDA-MB-231 cells after 5 days by sulforhodamine B assay; type: functional; conditions: MDA-MB-231, 120 h; method in brief: as §1
# MCF7 = experiment: Cytotoxicity against human MCF7 cells after 5 days by sulforhodamine B assay; type: functional; conditions: MCF7, 120 h; method in brief: as §1
# SW48 = experiment: Cytotoxicity against human SW48 cells after 5 days by sulforhodamine B assay; type: functional; conditions: SW48, 120 h; method in brief: as §1
# [6] = Plasma protein binding in human; type: ADME, cell-free; conditions: read-out: PPB (converted)
# BT-474 = experiment: Cytotoxicity against human BT474 cells after 5 days by sulforhodamine B assay; type: functional; conditions: BT-474, 120 h; method in brief: as §1
# [7] = Cytotoxicity against human HCT116 cells after 5 days by sulforhodamine B assay; type: functional, HCT-116; method in brief: as §1
# [8] = Cytotoxicity against human SKOV3 cells after 5 days by sulforhodamine B assay; type: functional; conditions: SK-OV-3, 120 h; method in brief: as §1
# [9] = target: Mitogen-activated protein kinase 1 (Homo sapiens, UniProt P28482); experiment: Inhibition of human MAPK1 by millipore radiometric assay
# Chain of Mitogen-activated protein kinase 1 (P28482 whole entry): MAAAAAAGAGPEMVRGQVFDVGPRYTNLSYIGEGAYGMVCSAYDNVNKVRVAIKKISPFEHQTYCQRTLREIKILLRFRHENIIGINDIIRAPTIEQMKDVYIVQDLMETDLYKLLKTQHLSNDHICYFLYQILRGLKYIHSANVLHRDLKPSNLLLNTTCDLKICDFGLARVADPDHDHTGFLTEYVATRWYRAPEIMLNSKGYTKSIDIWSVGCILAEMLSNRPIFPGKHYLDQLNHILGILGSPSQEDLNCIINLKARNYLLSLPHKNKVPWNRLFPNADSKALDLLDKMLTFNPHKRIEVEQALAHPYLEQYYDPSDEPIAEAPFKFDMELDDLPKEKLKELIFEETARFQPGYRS
# Method in brief: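 Radiometric profiling against a 278-kinase panel was done with ATP at Km. Half-maximal inhibitory concentrations were then determined for the kinases most inhibited.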
# [10] = Half life in dog liver microsomes at 1 uM by LC-MS analysis; type: ADME, Canis lupus familiaris
# MDA-MB-468 [11] = experiment: Cytotoxicity against human MDA-MB-468 cells after 5 days by sulforhodamine B assay; type: functional; method in brief: as §1
# [12] = Antitumor activity against human HCT116 cells xenografted in athymic CD1 nude mouse assessed as tumor growth inhibition at 23 mg/kg, po qd administered for 21 days measured 3 times per week during compound dosing relative to vehicle-treated control; type: functional; conditions: HCT-116, 504 h, read-out: TGI
# Method in brief: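 HCT116 cells (5 million) were injected subcutaneously into the right flank of 6–8 week old female athymic CD-1 nude mice. At a mean tumor volume of 80–120 mm³, mice were randomized (n = 8). Dosing was oral, daily for 21 days, in 10% NMP/40% PEG400/50% DI water, at the MTD and ~2/3 MTD. Tumors were measured three times weekly, volume x²y/2, and TGI was taken against vehicle.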
# COLO 205 = experiment: Cytotoxicity against human COLO205 cells after 5 days by sulforhodamine B assay; type: functional; conditions: COLO 205, 120 h; method in brief: as §1
# [13] = Toxicity in po dosed athymic CD1 nude mouse assessed as body weight loss in excess 20% and deemed moribund administered as qd for 21 days measured 3 times per week during compound dosing; type: organism-based; conditions: in vivo
# [14] = Cmax in athymic CD1 nude mouse at 10 mg/kg, po by LC-MS/MS analysis; type: ADME, organism-based; parameters: dose 10 mg/kg, route oral; conditions: athymic CD1 nude, in vivo
# Mus musculus = experiment: Toxicity in po dosed CD-1 nude mouse assessed as signs of overt toxicity administered as qd for 21 days; type: organism-based; conditions: in vivo, 504 h
# Method in brief: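 Female nude mice bearing subcutaneous tumors (80–120 mm³ at randomization) received vehicle (10% NMP/40% PEG400/50% water) or compound by daily oral dosing for 21 days. Doses were the MTD and ~2/3 MTD. Body weight and tumor volume were measured three times weekly. The MTD criterion (n = 3) was no body-weight loss over 20% and not moribund.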
compound,measurement,setting,value
O=C(N[C@@H](c1ccccn1)C1CC1)c1ccc2[nH]nc(-c3ccc(N4[C@H]5CC[C@H]4CC(O)C5)cc3)c2c1 (stereo in doubt; 75),fraction unbound,[1],0.042
same,GI50,[2],0.008 µM
same,Ki,[3],0.0007 µM
same,GI50,DU-145,0.017 µM
same,GI50,T47D,0.02 µM
same,AUC(0-inf),[4],3000 ng·h/mL
same,inhibition in vivo at 30 mg/kg,MDA-MB-468 [5],98%
same,GI50,MDA-MB-231,0.07 µM
same,GI50,MCF7,0.015 µM
same,GI50,SW48,0.019 µM
same,fraction unbound,[6],0.022
same,GI50,BT-474,0.015 µM
same,GI50,[7],0.017 µM
same,GI50,[8],0.017 µM
same,IC50,[9],0.32 µM
same,half-life at 1 µM,[10],> 1 h
same,GI50,MDA-MB-468 [11],0.036 µM
same,inhibition in vivo at 23 mg/kg,[12],55%
same,GI50,COLO 205,0.06 µM
same,MTD at 504 h,[13],35 mg/kg
same,Cmax,[14],2000 ng/mL
same,Activity,Mus musculus,Non-toxic
